Experimental data published in ChEMBL document CHEMBL1141626, “Thiosemicarbazones active against Clostridium difficile” (2008).
Values after ≈ are worked out from the molar mass of the structure shown. Active and inactive are the calls of the source. No cut-off for these calls is given here.

Legend:
Staphylococcus aureus [1] = experiment: Antimicrobial activity against Staphylococcus aureus K1 after 24 hrs; format: functional
Summary of the method: (§1)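 MIC by dilution in nutrient broth. Anaerobic organisms were incubated in an anaerobic cabinet. Controls were the same organisms incubated without test compound.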

Cutibacterium acnes [2] = experiment: Antimicrobial activity against Propionibacterium acnes C3 after 48 hrs; format: functional; summary of the method: as §1
Staphylococcus aureus [3] = experiment: Antimicrobial activity against Staphylococcus aureus ATCC 6538 after 24 hrs; format: functional; settings: ATCC 6538, 24 h; summary of the method: as §1
Cutibacterium acnes [4] = experiment: Antimicrobial activity against Propionibacterium acnes B5 after 48 hrs; format: functional
Summary of the method: (§2)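 Anaerobes incubated in an anaerobic cabinet for broth MIC determination. Drug-free incubations of the same organisms served as controls. Value is the minimum inhibitory concentration.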

[5] = test system: Staphylococcus epidermidis; experiment: Antimicrobial activity against Staphylococcus epidermidis 9 after 24 hrs; format: functional; summary of the method: as §1
Cutibacterium acnes [6] = experiment: Antimicrobial activity against Propionibacterium acnes NCTC 737 after 48 hrs; format: functional; settings: NCTC 737, 48 h; summary of the method: as §1
[7] = test system: Staphylococcus epidermidis; experiment: Antimicrobial activity against Staphylococcus epidermidis 4 after 24 hrs; format: functional; summary of the method: as §1
Staphylococcus aureus [8] = experiment: Antimicrobial activity against Staphylococcus aureus H1 after 24 hrs; format: functional; summary of the method: as §1
Clostridioides difficile [9] = experiment: Antimicrobial activity against Clostridium difficile Z229 after 48 hrs; format: functional; summary of the method: as §2
Clostridioides difficile [10] = experiment: Antimicrobial activity against Clostridium difficile O27 after 48 hrs; format: functional; summary of the method: as §2
Staphylococcus aureus [11] = experiment: Antimicrobial activity against methicillin-resistant Staphylococcus aureus A1 after 24 hrs; format: functional; summary of the method: as §1
Staphylococcus aureus [12] = experiment: Antimicrobial activity against methicillin-resistant Staphylococcus aureus E1 after 24 hrs; format: functional; summary of the method: as §1
Clostridioides difficile [13] = experiment: Antimicrobial activity against Clostridium difficile Z162 after 48 hrs; format: functional; summary of the method: as §2
[14] = test system: Staphylococcus epidermidis; experiment: Antimicrobial activity against Staphylococcus epidermidis NCTC 11047 after 24 hrs; format: functional; settings: NCTC 11047, 24 h; summary of the method: as §1
Cutibacterium acnes [15] = experiment: Antimicrobial activity against Propionibacterium acnes C5 after 48 hrs; format: functional; summary of the method: as §1
Staphylococcus aureus [16] = experiment: Antimicrobial activity against methicillin-resistant Staphylococcus aureus C3 after 24 hrs; format: functional; summary of the method: as §1
Clostridioides difficile [17] = experiment: Antimicrobial activity against Clostridium difficile NCTC 11204 after 48 hrs; format: functional; settings: NCTC 11204, 48 h; summary of the method: as §2
[18] = test system: Trichophyton mentagrophytes; experiment: Antimicrobial activity against Trichophyton mentagrophytes; format: functional, organism-based
Streptococcus pyogenes = experiment: Antimicrobial activity against Streptococcus pyogenes; format: functional, organism-based
Candida albicans = experiment: Antimicrobial activity against Candida albicans; format: functional, organism-based
Bacillus subtilis = experiment: Antimicrobial activity against Bacillus subtilis; format: functional, organism-based
Escherichia coli = experiment: Antimicrobial activity against Escherichia coli; format: functional, organism-based
Staphylococcus aureus [19] = experiment: Antimicrobial activity against Micrococcus pyogenes; format: functional, organism-based

SMILES	MIC (Staphylococcus aureus [1]) [µg/mL]	MIC (Cutibacterium acnes [2]) [µg/mL]	MIC (Staphylococcus aureus [3]) [µg/mL]	MIC (Cutibacterium acnes [4]) [µg/mL]	MIC [5] [µg/mL]	MIC (Cutibacterium acnes [6]) [µg/mL]	MIC [7] [µg/mL]	MIC (Staphylococcus aureus [8]) [µg/mL]	MIC (Clostridioides difficile [9]) [µg/mL]	MIC (Clostridioides difficile [10]) [µg/mL]	MIC (Staphylococcus aureus [11]) [µg/mL]	MIC (Staphylococcus aureus [12]) [µg/mL]	MIC (Clostridioides difficile [13]) [µg/mL]	MIC [14] [µg/mL]	MIC (Cutibacterium acnes [15]) [µg/mL]	MIC (Staphylococcus aureus [16]) [µg/mL]	MIC (Clostridioides difficile [17]) [µg/mL]	also measured
CCNC(=S)N/N=C/C=C/c1ccco1	> 256	32 (≈ 143 µM)	> 256	> 256	> 256	16 (≈ 71.7 µM)	> 256	> 256	64 (≈ 287 µM)	64 (≈ 287 µM)	> 256	> 256	> 256	> 256	32 (≈ 143 µM)	> 256	> 256	
CC(C)NC(=S)N/N=C/C=C/c1ccco1	> 256	1 (≈ 4.21 µM)	> 256	> 256	> 256	32 (≈ 135 µM)	> 256	> 256	128 (≈ 539 µM)	64 (≈ 270 µM)	> 256	> 256	> 256	> 256	64 (≈ 270 µM)	> 256	> 256	
CNC(=S)N/N=C/C=C/c1ccc([N+](=O)[O-])o1	> 256	1 (≈ 3.93 µM)	32 (≈ 126 µM)	1 (≈ 3.93 µM)	64 (≈ 252 µM)	16 (≈ 62.9 µM)	32 (≈ 126 µM)	16 (≈ 62.9 µM)	16 (≈ 62.9 µM)	32 (≈ 126 µM)	64 (≈ 252 µM)	64 (≈ 252 µM)	32 (≈ 126 µM)	32 (≈ 126 µM)	64 (≈ 252 µM)	64 (≈ 252 µM)	64 (≈ 252 µM)	
CNC(=S)N/N=C/c1ccc([N+](=O)[O-])o1	128 (≈ 561 µM)	16 (≈ 70.1 µM)	64 (≈ 280 µM)	64 (≈ 280 µM)	128 (≈ 561 µM)	16 (≈ 70.1 µM)	32 (≈ 140 µM)	64 (≈ 280 µM)	64 (≈ 280 µM)	64 (≈ 280 µM)	64 (≈ 280 µM)	64 (≈ 280 µM)	> 256	16 (≈ 70.1 µM)	64 (≈ 280 µM)	> 256	> 256	
CC(C)(C)NC(=S)N/N=C/C=C/c1ccc([N+](=O)[O-])o1	32 (≈ 108 µM)	8 (≈ 27 µM)	> 256	32 (≈ 108 µM)	> 256	16 (≈ 54 µM)	> 256	64 (≈ 216 µM)	64 (≈ 216 µM)	64 (≈ 216 µM)	> 256	> 256	128 (≈ 432 µM)	> 256	16 (≈ 54 µM)	> 256	> 256	
CC(C)NC(=S)N/N=C/C=C/c1ccc([N+](=O)[O-])o1	> 256	32 (≈ 113 µM)	> 256	32 (≈ 113 µM)	> 256	32 (≈ 113 µM)	64 (≈ 227 µM)	256 (≈ 907 µM)	64 (≈ 227 µM)	64 (≈ 227 µM)	> 256	> 256	> 256	64 (≈ 227 µM)	64 (≈ 227 µM)	> 256	> 256	
CN[C@H](CC(C)C)C(=O)N[C@H]1C(=O)N[C@@H](CC(N)=O)C(=O)N[C@H]2C(=O)N[C@H]3C(=O)N[C@H](C(=O)N[C@H](C(=O)O)c4cc(O)cc(O)c4-c4cc3ccc4O)[C@H](O)c3ccc(c(Cl)c3)Oc3cc2cc(c3O[C@@H]2O[C@H](CO)[C@@H](O)[C@H](O)[C@H]2O[C@H]2C[C@](C)(N)[C@H](O)[C@H](C)O2)Oc2ccc(cc2Cl)[C@H]1O [VANCOMYCIN]			1.5 (≈ 1.04 µM)			0.5 (≈ 0.345 µM)				0.75 (≈ 0.518 µM)							0.5 (≈ 0.345 µM)	
CC(C)NC(=S)N/N=C/c1ccc([N+](=O)[O-])o1	> 256	32 (≈ 125 µM)	64 (≈ 250 µM)	> 256	> 256	64 (≈ 250 µM)	> 256	128 (≈ 499 µM)	128 (≈ 499 µM)	64 (≈ 250 µM)	> 256	> 256	> 256	64 (≈ 250 µM)	64 (≈ 250 µM)	> 256	> 256	
CC(C)(C)NC(=S)N/N=C/C=C/c1ccco1	> 256	4 (≈ 15.9 µM)	> 256	64 (≈ 255 µM)	> 256	64 (≈ 255 µM)	> 256	> 256	64 (≈ 255 µM)	64 (≈ 255 µM)	> 256	> 256	> 256	> 256	1 (≈ 3.98 µM)	> 256	> 256	
CNC(=S)N/N=C/C=C/c1ccco1	> 256	16 (≈ 76.5 µM)	> 256	32 (≈ 153 µM)	> 256	32 (≈ 153 µM)	128 (≈ 612 µM)	> 256	128 (≈ 612 µM)	64 (≈ 306 µM)	> 256	> 256	> 256	> 256	1 (≈ 4.78 µM)	> 256	> 256	
CCNC(=S)N/N=C/c1ccc([N+](=O)[O-])o1	64 (≈ 264 µM)	2 (≈ 8.26 µM)	32 (≈ 132 µM)	32 (≈ 132 µM)	64 (≈ 264 µM)	16 (≈ 66 µM)	32 (≈ 132 µM)	16 (≈ 66 µM)	8 (≈ 33 µM)	64 (≈ 264 µM)	64 (≈ 264 µM)	64 (≈ 264 µM)	128 (≈ 528 µM)	32 (≈ 132 µM)	32 (≈ 132 µM)	64 (≈ 264 µM)	64 (≈ 264 µM)	Activity [18]: Active; Activity (Streptococcus pyogenes): Active; Activity (Candida albicans): Active; Activity (Bacillus subtilis): Active; Activity (Escherichia coli): Active; Activity (Staphylococcus aureus [19]): Active
CC(C)(C)NC(=S)N/N=C/c1ccc([N+](=O)[O-])o1	64 (≈ 237 µM)	16 (≈ 59.2 µM)	64 (≈ 237 µM)	32 (≈ 118 µM)	> 256	64 (≈ 237 µM)	> 256	> 256	16 (≈ 59.2 µM)	> 256	> 256	> 256	128 (≈ 474 µM)	128 (≈ 474 µM)	16 (≈ 59.2 µM)	> 256	128 (≈ 474 µM)	
